One test deals with KB. The test can be described thus: Cytotoxicity against human KB cells by SRB assay. It is filed as functional, cell-based. The note with it: for pIC50: Homo sapiens, KB, read-out: IC50. Summed up:
(§1)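 Colorimetric cytotoxicity assay. IC50 given as mean ± SD (n = 3), curve fits with R2 > 0.9. Ellipticine served as positive control.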

The subject of the next test is Vero. The test can be described thus: Cytotoxicity against african green monkey Vero cells by SRB assay. It is filed as cell-based, Chlorocebus sabaeus. The note with it: for pIC50: Chlorocebus sabaeus, Vero, read-out: IC50. Summed up: as §1
In another test the test system is NCI-H187. The test is described as follows: Cytotoxicity against human NCI-H187 cells by SRB assay. It is filed as functional, cell-based. To be noted: for pIC50: Homo sapiens, NCI-H187, read-out: IC50. Summed up: as §1
On the technique in general: Sulforhodamine B stains cellular protein and so reports cell mass.

A short description of test [1]: Cytotoxicity against human BC cells by SRB assay. It is filed as functional, cell-based. The note with it: for pIC50: Homo sapiens, BC, read-out: IC50. Summed up: as §1
The test system of another test is Candida albicans. The test can be described thus: Antifungal activity against Candida albicans. Type of test: functional, organism-based. The essentials: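 Colorimetric growth-inhibition assay against Candida albicans; IC50 values reported.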
For another test, the system named is Plasmodium falciparum. The test can be described thus: Antiplasmodial activity after 24 hrs against Plasmodium falciparum K1 by [G-3H]hypoxanthine uptake. To be noted: K1, 24 h. Type of test: functional, organism-based. Summed up: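 P. falciparum K1 tested by a microculture radioisotope technique, with IC50 as the read-out.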
Test [2] relates to Mycobacterium tuberculosis. The test can be described thus: Antitubercular activity against Mycobacterium tuberculosis H37Ra after 4 days by microplate alamar blue assay. Type of test: functional. To be noted: 96 h. The essentials: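 M. tuberculosis H37Ra tested by microplate Alamar Blue assay. MIC was taken as the lowest concentration giving ≥90% growth inhibition.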
In general terms: Resazurin is reduced to fluorescent resorufin, in cell work by metabolically active cells.

The text below walks through data of ChEMBL document CHEMBL1151838, “Isariotins E and F, spirocyclic and bicyclic hemiacetals from the entomopathogenic fungus Isaria tenuipes BCC 12625” (J Nat Prod, 2009).

The term pIC50 denotes the IC50 on a negative log10 scale, so that one unit is a factor of ten. By MIC is commonly meant the least concentration at which growth counts as inhibited.

pIC50: −log10 of the molar value. In brackets after ≈: the same amount, converted by molar mass.

`CCCCCCCCC/C=C/C(=O)N[C@H]1C[C@@]2(O)C(=O)[C@@H]([C@H]1O)[C@H](OC)[C@@H]1O[C@@H]12`: the IC50 result (in the test on KB (kb); in the test on Vero (vero); with NCI-H187 (nci-h187); in test [1] (bc)) was “Not Active” throughout.

`C[C@@H]1[C@H](O)[C@@H](C)/C=C/C=C/C=C/C=C/C=C/C=C/C=C/[C@H](O[C@@H]2O[C@H](C)[C@@H](O)[C@H](N)[C@@H]2O)C[C@@H]2O[C@](O)(C[C@@H](O)C[C@@H](O)[C@H](O)CC[C@@H](O)C[C@@H](O)CC(=O)O[C@H]1C)C[C@H](O)[C@H]2C(=O)O` [AMPHOTERICIN B] showed a pIC50 in the test on Candida albicans of 7.52.

As for `C[C@H]1[C@@H](O)O[C@@H]2O[C@@]3(C)CC[C@H]4[C@H](C)CC[C@@H]1[C@@]24OO3` [ARTENIMOL], in the test with Plasmodium falciparum, the pIC50 was 8.40.

For `Cc1c2ccncc2c(C)c2c1[nH]c1ccccc12` [ELLIPTECINE], the pIC50 in the test on KB is 5.86; with Vero it was 5.77; in the test with NCI-H187 it was 5.36; in test [1], 5.92.

`CCCCCCCCC/C=C/C(=O)N[C@H]1C[C@@]2(O)C(=O)C=C[C@@H](Cl)[C@@H]2O[C@H]1O` [ISARIOTIN F]: the pIC50 in the test on KB is 4.80; in the test with Vero it was 5.54; with NCI-H187 it was 5.80; in test [1], 5.62; in the test on Candida albicans, 4.86; in the test with Plasmodium falciparum, 5.29. Besides, the MIC in test [2] turned out to be 60.4 µM (≈ 25 µg/mL).

As to `NNC(=O)c1ccncc1` [ISONIAZID], the lowest concentration to inhibit growth in test [2] (MIC) was 0.37 µM (≈ 0.0507 µg/mL).
